The list is not random: actives were taken first. Their share in the collection is about 2.9%.
IMP-1 inh: IMP-1 metallo-beta-lactamase inhibitors, primary screen, biochemical, epi-absorbance readout, Pseudomonas aeruginosa enzyme; metallo-beta-lactamase IMP-1 (Pseudomonas aeruginosa); purified IMP-1, nitrocefin hydrolysis, epi-absorbance fluorescence; inhibition, % at 5.6 µM; 290,000 tested, 0.45% active;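 active means inhibition above the mean plus 3 SD of all compounds in the same screening run, cut at about 4.5% in these data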
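System: purified recombinant IMP-1 beta-lactamase. Medium: Zinc- and detergent-supplemented HEPES buffer, pH 7.1. Compound: one 5.6 µM dose […]. Schedule: 15 min preincubation plus 25 min reaction at 25 °C. Technique: Epi-absorbance fluorescence, 480 nm excitation, 530 nm emission.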
FID counter: compounds displacing fluorescent DNA intercalator, primary screen, artefact control for HCV NS3 helicase inhibitor project, biochemical, FID fluorescence. DNA fluorescent intercalator displacement. inhibition, % at 7.9 µM. 290,000 tested, 0.17% active. AID 1845, 2009; in the data active means inhibition above about 37%;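 further: higher means more ethidium bromide displaced from hairpin DNA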
NALP1 inh: NALP1 inflammasome inhibitors in reconstituted yeast, colorimetric, S. cerevisiae, triplicate retest; inhibition, % at 10 µM; AID 2071, 2009; 280,000 tested, 0.61% active; S. cerevisiae NALP1/ASC/caspase-1 growth, X-gal OD620, 72 h; in the data active means inhibition mostly above about 24%, no sharp cut-off; inactive means mostly below about 32%
SUMO HTRF inh: inhibitors of in vitro SUMOylation cascade, primary screen, biochemical, HTRF, uHTS. inhibition, % at 35 µM. 290,000 tested, 0.36% active. SUMO-conjugating enzyme UBC9 (Homo sapiens), P63279. HTRF SUMOylation assay, SAE1/SAE2 + UBC9; in the data active means inhibition above about 50%, passing the limit was not always enough
Target sequence (P63279 whole entry, looked up): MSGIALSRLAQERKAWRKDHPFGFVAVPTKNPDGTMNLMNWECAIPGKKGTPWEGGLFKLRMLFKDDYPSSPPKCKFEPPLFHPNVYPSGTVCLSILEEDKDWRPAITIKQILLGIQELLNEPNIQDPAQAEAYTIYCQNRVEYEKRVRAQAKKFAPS
VIM-2 inh: VIM-2 metallo-beta-lactamase inhibitors, primary screen, biochemical, epi-absorbance readout, Pseudomonas aeruginosa enzyme. 290,000 tested, 0.89% active. inhibition, % at 5.6 µM. purified VIM-2, nitrocefin hydrolysis, epi-absorbance fluorescence. AID 1527, 2009;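 active means inhibition above the mean of all tested compounds plus 3 SD, cutoff set per screening run, cut at about 7.5% in these data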;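 further: red hydrolysis product quenches plate fluorescence so inhibitors raise well fluorescence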
SUMO Mot1 rescue: yeast Mot1-301 growth rescue at high temperature, primary screen, SUMOylation pathway inhibitor project, S. cerevisiae, ATP luminescence, 38.5C; S. cerevisiae Mot1-301 growth rescue; percent above DMSO median, 100 means doubled; growth rescue, % at 18.8 µM; 320,000 tested, 1% active; AID 2716, 2010;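 active means every valid replicate shows activation above 250% relative to neutral control wells; inactive means the rest, any valid replicate at or below 250%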
Each line names hits and unclear results; the compound was inactive in the other large screens; ! = not active in a repeat.

CCCCCC(=O)NNC1CC(=O)N(c2ccccc2)C1=O (stereo not drawn)	none
Cc1cc2c(o1)CC(C)(C)CC2=O	none
CCc1c(C2(O)CCCCC2)[nH]c2cc(C(F)(F)F)ccc12	SUMO Mot1 rescue 325.0
CCC(=O)Nc1nc2ccc(NC(C)=O)cc2s1	IMP-1 inh 6.2
c1ccc(N2CCN(c3cnc4ccccc4n3)CC2)cc1	NALP1 inh 39
CC(C(=O)N1CCCC1)N1CCN(S(=O)(=O)c2ccc(C(C)(C)C)cc2)CC1 (stereo not drawn)	none (no result: IMP-1 inh, FID counter, NALP1 inh, SUMO HTRF inh, VIM-2 inh)
CCOC(=O)c1c(-c2ccccc2)oc2ccc(OCC)cc12	none
COc1ccc(S(=O)(=O)NNC(=O)c2ccccc2-n2cccc2)cc1	NALP1 inh 36.2
Cc1ccccc1OCC(=O)NCc1ccccc1	none
COc1ccc(OC)c(Nc2nc(NCCO)c3ccccc3n2)c1	FID counter 38
CSc1nnc(-c2cc[n+](C)cc2)n1CCO	IMP-1 inh 4.9
N=c1c2c(ncn1Cc1ccco1)Oc1ccc3ccccc3c1C2c1ccccc1 (stereo not drawn)	NALP1 inh 57
CCCN1CCN(CCCNC(=O)c2ccc3c(Cl)c4c(nc3c2)CCCC4)CC1	VIM-2 inh 8.4
CCN(CC)CCNC(=O)C(=O)NCC1OCCN1S(=O)(=O)c1cccs1 (stereo not drawn)	none
COc1ccc(-c2cc3c(=O)n(CC(=O)NC4CCN(Cc5ccccc5)CC4)ncn3n2)cc1	none
O=c1oc2ccccc2c2c1nnn2CCO	none
O=C(CCCc1ccccc1)Nc1ccnn1C1CCN(Cc2ccccc2)CC1	none (no result: SUMO HTRF inh)
Cc1cc(NC(=O)CSc2nnc(-c3ccco3)n2Cc2ccco2)no1	none
COc1ccc(/C=C/C(=O)OCC(=O)c2c(N)n(C)c(=O)n(C)c2=O)cc1	none
COc1ccc(OC)c(Nc2cc(C)c3ccccc3n2)c1	none
Cc1noc(C)c1COC(=O)[C@@H](NC(=O)c1ccccc1)C(C)C	NALP1 inh 24 (no result: SUMO Mot1 rescue)
Cc1c(C)c2c(OCC(=O)NCC(C)C)cc3c(c2oc1=O)CCC(C)(C)O3	none
COCC1CCN(C(=O)c2cc(COc3ccc(C)c(C)c3)on2)C1 (stereo not drawn)	none
CCc1ccc(S(=O)(=O)/N=C2\C=C(Nc3ccc(C(=O)O)cc3)C(=O)c3ccccc32)cc1	SUMO HTRF inh inconclusive
O=C(Nc1ccc(F)cc1)Oc1ccc[nH]c1=O	SUMO HTRF inh 99
CCCCNC(=O)CN1C(=O)NC(CCc2ccccc2)C1=O (stereo not drawn)	none
CC(=O)Nc1ccc2c(CSc3nncs3)cc(=O)oc2c1	IMP-1 inh 5.4 (no result: NALP1 inh)
CN(C)C=Nc1ccc2nn(-c3ccccc3)nc2c1	SUMO HTRF inh 60
O=C(CN(c1ccc(F)cc1)S(=O)(=O)c1ccccc1)N1CCOCC1	none
CC(C)c1ccc(NC(=O)C2CCN(C(=O)[C@@H]3Cc4ccccc4CN3)CC2)cc1	NALP1 inh 32
CCOC(=O)C1CCN(C(C(=O)NC2CCCC2)c2ccc(C)cc2)CC1 (stereo not drawn)	NALP1 inh 36
O=C(NN=C1C2CC3CC(C2)CC1C3)c1ccncc1	none
CN(C)CCNC(=O)c1sc2nc(-c3ccccc3)cc(C(F)(F)F)c2c1N	VIM-2 inh 12
O=C1CC(Sc2ncccn2)C(=O)N1c1ccccc1 (stereo not drawn)	none
COc1ccc(C)cc1NC(=O)CCNS(=O)(=O)c1cccc(C(F)(F)F)c1	none
Cc1cc(C)cc(N(C(=O)c2csnn2)C(C(=O)NC(C)(C)C)c2cccnc2)c1 (stereo not drawn)	NALP1 inh 23.1
Cn1c(=O)[nH]c(=O)c2c1nc(N1CCNCC1)n2Cc1ccccc1	none
CNC[C@@H](Cc1ccccc1)NC[C@@H](CC1CCCCC1)NCCCc1ccccc1	FID counter 38
FCCCOc1ccc(-c2nccc(-c3ccc(F)cc3)n2)cc1	none
O=C(NO)c1cc(OCC(F)(F)F)ccc1OCC(F)(F)F	VIM-2 inh 12
O=C(Nc1cccc(Cl)c1)Nc1csc([N+](=O)[O-])c1	none
C=CCn1cc(/C=N/NC(=O)COc2cccc3cccnc23)c2ccccc21	VIM-2 inh 9.3
CCOC(=O)c1ccc2c(c1)nc(SCC(=O)c1ccco1)n2CC	none
O=C(O)CSc1nnc(-c2ccccc2)o1	none
Cc1c(Cc2ccccc2)c(=O)oc2c(O)c(O)ccc12	none (no result: SUMO Mot1 rescue)
Cc1cc2cc(C=C(C#N)C#N)c(Cl)nc2cc1C	NALP1 inh 60
CSCCC(NC(=O)c1ccco1)C(=O)NC1CCC(C)CC1 (stereo not drawn)	none (no result: IMP-1 inh, FID counter, NALP1 inh, SUMO HTRF inh, VIM-2 inh)
CCOC(=O)c1ccc(N2C(=O)C=CC2=O)cc1	NALP1 inh 108.2
O=C(Nc1cccnc1)c1cc(S(=O)(=O)N2CCOCC2)ccc1Br	none
CC(C)N(CCn1c(=S)[nH]c2ccccc2c1=O)C(C)C	SUMO Mot1 rescue 308.2
O=C(COc1ccccc1)NC1CCS(=O)(=O)C1 (stereo not drawn)	none
Cc1cccc(NC(=O)Cn2c(O)c(N=NC(=O)c3ccccc3O)c3ccccc32)c1	SUMO HTRF inh 54.1
Cc1cc(=O)[nH]c2c(N=Nc3ccc(O)cc3)c(N)nn12	IMP-1 inh 6.4 (no result: SUMO Mot1 rescue)
O=C(CCC1CCCN(C(=O)CCN2CCCCC2=O)C1)NCc1ccccc1F (stereo not drawn)	none
Cc1ccc(N2C(=O)c3cccc4c(N)ccc(c34)C2=O)c2cccnc12	IMP-1 inh 5.7 (no result: NALP1 inh)
CCOc1ccc(S(=O)(=O)NCCC(=O)NCC2(N3CCCCC3)CCCCC2)cc1	none
CSc1nc(NCCOCCO)c2sc3nc(-c4ccco4)c4c(c3c2n1)CCC4	none
O=C(COc1cccc(C(F)(F)F)c1)Nc1nnc(C2CC2)s1	none (no result: IMP-1 inh, FID counter, NALP1 inh, SUMO HTRF inh, VIM-2 inh)
COc1ccc(C2=C(c3ccc([N+](=O)[O-])cc3)C(=O)OC2)cc1	none
O=[N+]([O-])c1ccc(NCCCN2CCOCC2)c([N+](=O)[O-])c1	SUMO Mot1 rescue 600
O=[N+]([O-])c1cc(NCCO)c(N2CCCCCC2)c2nonc12	none
